For series [1], the target named is T1, Monoglyceride lipase (Rattus norvegicus, UniProt Q8R431).
T1 sequence (Q8R431 whole entry): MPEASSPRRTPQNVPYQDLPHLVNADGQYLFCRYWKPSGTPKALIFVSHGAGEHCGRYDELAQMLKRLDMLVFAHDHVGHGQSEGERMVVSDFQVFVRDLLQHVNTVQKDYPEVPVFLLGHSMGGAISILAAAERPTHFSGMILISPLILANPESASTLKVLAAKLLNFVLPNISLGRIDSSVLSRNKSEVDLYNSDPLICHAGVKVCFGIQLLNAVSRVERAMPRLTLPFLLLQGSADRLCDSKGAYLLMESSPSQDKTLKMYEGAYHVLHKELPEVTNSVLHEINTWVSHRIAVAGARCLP
Put plainly: Inhibition of recombinant rat MGL expressed in human HeLa cells using 2-oleoylglycerol as substrate preincubated for 10 mins followed by substrate addition and measured after 10 mins by LC-MS analysis. The class given is cell-based.

Series [2] deals with N2a. Put plainly: Protection against H2O2-induced toxicity in mouse Neuro2a cells assessed as reduction in LDH release at 1 uM preincubated for 30 mins followed by H2O2 challenge and measured after 24 hrs. The class given is functional, cell-based. Summed up:
(§1)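 Neuro-2a cells seeded 5×10^3/well, after 24 h pretreated with agents 30 min, then H2O2 300 µM for 24 h; LDH release into medium measured by absorbance with cytotoxicity detection kit; mean ± SEM; t test or one-way ANOVA with Dunnett's.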
A general note: LDH leaks from cells whose membrane has failed.

The subject of series [3] is N2a. Put plainly: Protection against H2O2-induced toxicity in mouse Neuro2a cells assessed as reduction in LDH release at 1 uM preincubated for 30 mins followed by H2O2 challenge and measured after 24 hrs in presence of CB1 receptor antagonist rimonabant. Format: functional, cell-based. In outline: as §1
For series [4], the target named is Monoglyceride lipase (Rattus norvegicus, UniProt Q8R431, C201A). Description: Inhibition of recombinant rat MGL C201A mutant expressed in human HeLa cells using 2-oleoylglycerol as substrate preincubated for 10 mins followed by substrate addition and measured after 10 mins by LC-MS analysis. The class given is cell-based.
Series [5] concerns the target Monoglyceride lipase (Rattus norvegicus, UniProt Q8R431, C208A). Description: Inhibition of recombinant rat MGL C208A mutant expressed in human HeLa cells using 2-oleoylglycerol as substrate preincubated for 10 mins followed by substrate addition and measured after 10 mins by LC-MS analysis. Format: cell-based.
Series [6] concerns the target Monoglyceride lipase (Rattus norvegicus, UniProt Q8R431, C201A/C208A). Description: Inhibition of recombinant rat MGL C201A/C208A mutant expressed in human HeLa cells using 2-oleoylglycerol as substrate preincubated for 10 mins followed by substrate addition and measured after 10 mins by LC-MS analysis.
Series [7] in a line: Drug metabolism in pH 7.4 phosphate buffered saline assessed as N-(2-phenylethyl)-2-[[2-(2-phenylethylcarbamoyl)phenyl]disulfanyl]benzamide formation at 100 uM measured after 60 mins in presence of N-(2-phenylethyl)-2-sulfanyl-benzamide by HR-MS analysis. In outline:
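Compound 100 μM final (from 10 mM DMSO stock, 1% DMSO) with GSH 200 μM final in 10 mM PBS pH 7.4 at 37 °C; species quantified at t = 60 min by LC/UV (210/254 nm) and HR-MS (Orbitrap, ESI); mean ± SEM, n = 3-4.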

A short description of series [8]: Glutathione reactivity in pH 7.4 phosphate buffered saline assessed as GSH-adduct formation by measuring GSH level at 100 uM measured after 60 mins by HR-MS analysis. Format: ADME. The conditions noted are these: buffer, pH 7.4, 1 h. Summed up: (§2)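 BTZ 100 µM final (from 10 mM DMSO stock, 1% DMSO final) with GSH 200 µM final in 10 mM PBS pH 7.4 at 37.0 °C; sampled at 60 min (steady state). GSH, GSSG and BTZ quantified by LC/UV (210 nm for GSH/GSSG, 254 nm for BTZ) against PBS standard curves; products identified by HR-MS (Orbitrap). Mean ± SEM, n = 3-4.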

Series [9] is described as follows: Glutathione reactivity in pH 7.4 phosphate buffered saline assessed as GSH-adduct formation by measuring oxidized GSH level at 100 uM measured after 60 mins by HR-MS analysis. Format: ADME. The conditions noted are these: buffer, pH 7.4, 1 h. Summed up:
as §2

Series [10] is described as follows: Glutathione reactivity in pH 7.4 phosphate buffered saline assessed as GSH-adduct formation by measuring parent compound level at 100 uM measured after 60 mins by HR-MS analysis. Format: ADME. Conditions: buffer, pH 7.4, 1 h, BLD = below limit of detection. In outline:
as §2

Series [11] in a line: Tmax in C57BL6 mouse plasma at 10 mg/kg, ip by LC-MS/MS analysis. The class given is ADME, organism-based. In outline: (§3)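 Adult male C57/BL6 mice, n=4 per group, single 10 mg/kg i.p. dose, saline vehicle. Plasma and brain collected at set times after injection. Brains homogenized in acetonitrile with 0.1% formic acid and passed through lipid-removal cartridges. Compound quantified by LC-MS/MS on C18 with formic acid water/methanol step gradient; LOQ 0.1 ng/mL, linear 0.1-100.0 ng/mL.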

Series [12] can be described thus: Tmax in C57BL6 mouse brain at 10 mg/kg, ip by LC-MS/MS analysis. Format: ADME, organism-based. In outline: as §3
The nature of series [13]: Ratio of drug level in brain to plasma of C57BL6 mouse at 10 mg/kg, ip by LC-MS/MS analysis. The class given is ADME, organism-based. Summed up: as §3
For series [14], the system named is Mus musculus. Put plainly: In vivo inhibition of MGL in C57BL6 mouse assessed as increase in 2-AG level at 10 mg/kg, ip measured after 2 hrs by LC-MS/MS analysis. The class given is functional, organism-based. Summed up: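 Adult male C57/BL6 mice, n=4 per group, single 10 mg/kg i.p. dose, saline vehicle; brains collected 2 h post-injection; lipids extracted from homogenate and 2-AG measured by LC-MS (triple quadrupole, ESI positive, isocratic C18); two-tailed t test or ANOVA with Dunnett's.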

Activity calls are given as the source filed them. The calls are words filed in the database; no cut-off is given here.

Sequence of Monoglyceride lipase (Rattus norvegicus, UniProt Q8R431, C201A) (Q8R431 whole entry C201A): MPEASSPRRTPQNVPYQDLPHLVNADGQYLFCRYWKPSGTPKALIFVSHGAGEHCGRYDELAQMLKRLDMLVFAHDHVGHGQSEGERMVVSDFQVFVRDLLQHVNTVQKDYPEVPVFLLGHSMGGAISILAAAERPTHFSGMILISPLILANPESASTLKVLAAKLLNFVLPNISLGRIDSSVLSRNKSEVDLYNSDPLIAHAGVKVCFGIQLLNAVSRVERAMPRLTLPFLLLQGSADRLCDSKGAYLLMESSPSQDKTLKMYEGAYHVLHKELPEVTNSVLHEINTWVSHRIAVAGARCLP
Sequence of Monoglyceride lipase (Rattus norvegicus, UniProt Q8R431, C201A/C208A) (Q8R431 whole entry C201A/C208A): as the sequence (Q8R431 whole entry C201A) above, with C208A counted along it
Sequence of Monoglyceride lipase (Rattus norvegicus, UniProt Q8R431, C208A) (Q8R431 whole entry C208A): as the sequence (Q8R431 whole entry C201A) above, with A201C, C208A counted along it

`O=c1c2ccccc2sn1CCCCCCN1CCCCC1`: in [1], the IC50 was determined as 195 nM.

On to `O=c1[nH]sc2ccccc12`, for which the IC50 in [1] was determined as 306 nM.

`COc1ccc2sn(CCc3ccccc3)c(=O)c2c1`: in series [1], the IC50 was found to be 568 nM.

As to `COC(=O)c1ccc(CNn2sc3ccccc3c2=O)cc1`, the IC50 in [1] was 93.9 nM.

On to `Cn1sc2ccccc2c1=O`, for which the IC50 in series [1] was 59.5 nM.

Turning to `O=C(Oc1ccc([N+](=O)[O-])cc1)N1CCC(C(O)(c2ccc3c(c2)OCO3)c2ccc3c(c2)OCO3)CC1`, the result in series [2] was Active. Moreover, in series [3], the result was inactive.

For `O=c1c2cc([N+](=O)[O-])ccc2sn1CCc1ccccc1`, the IC50 in series [1] came out at 163 nM.

For `O=c1c2ccccc2sn1NCCCCCCNn1sc2ccccc2c1=O`, the IC50 in series [1] stood at 16.8 nM; in series [4] it was 114 nM; in [5], 82.7 nM; in series [6] it was 2080 nM.

As to `O=c1c2ccccc2sn1CCc1cccc2ccccc12`, in [1], the IC50 amounted to 21.8 nM.

For `O=c1c2ccccc2sn1NCc1ccccc1`, the IC50 turned out to be 19.5 nM in [1], 54.4 nM in series [4], 44.9 nM in series [5] and 782 nM in series [6].

For `O=c1c2ccccc2sn1NCc1ccc(-c2ccccc2)cc1`, the IC50 in series [1] is 322 nM.

Turning to `Cc1cccc2c(=O)n(CCc3ccccc3)sc12`, the IC50 in [1] was 13100 nM.

Consider `O=C(O)c1ccc(CNn2sc3ccccc3c2=O)cc1`, for which, in series [1], the IC50 stood at 278 nM.

Turning to `O=c1ccsn1CCc1ccccc1`, the IC50 in series [1] came to 759 nM.

Regarding `O=c1c2ccccc2sn1CCc1ccc2ccccc2c1`, in [1], the IC50 was found to be 54.2 nM.

Take `COc1ccc2c(=O)n(CCc3ccccc3)sc2c1`: the IC50 in series [1] amounted to 512 nM.

As to `CN(Cc1ccccc1)n1sc2ccccc2c1=O`, the IC50 in series [1] was found to be 189 nM.

For `O=c1c2ccccc2sn1NCCCCCNn1sc2ccccc2c1=O`, the IC50 was found to be 11.5 nM in [1], 230 nM in [4], 220 nM in series [5] and 1460 nM in series [6].

Turning to `O=c1c2ccccc2sn1CCc1ccccc1`, the Drug metabolism result in series [7] is on record as “Metabolite detected”. For the same compound, the Activity is 73.4 µM in series [8], 61.8% in series [9] and “Bld” in series [10]. Moreover, in series [2], the outcome was Active. The outcome in [3] was inactive. The Tmax in series [11] and in series [12] was 15 min in each case. In addition, in series [13], the BPR is reported as 4.5%. Also, the inhibition result in series [14] is “Active”.

For the compound `O=c1c2ccccc2sn1C1CCCCC1`, the IC50 in series [1] is 55.5 nM.

Take `O=c1c2ccc([N+](=O)[O-])cc2sn1CCc1ccccc1`: the IC50 in [1] is 238 nM.

For `O=c1c2ccc(O)cc2sn1CCc1ccccc1`, in series [1], the IC50 is 2550 nM.

Regarding `O=c1c2cc(O)ccc2sn1CCc1ccccc1`, the IC50 in series [1] was found to be 135 nM.

The IC50 is the midpoint of a concentration-inhibition curve. For orientation: Tmax means the time from dosing to the highest level.

(Values after ChEMBL document CHEMBL4354821, “Benzisothiazolinone Derivatives as Potent Allosteric Monoacylglycerol Lipase Inhibitors That Functionally Mimic Sulfenylation of Regulatory Cysteines” (J Med Chem, 2020).)
